In ChEMBL document CHEMBL1806360, “Synthesis and biological evaluation of conformationally flexible as well as restricted dimers of monastrol and related dihydropyrimidones” (Eur J Med Chem, 2011):
Converted amounts (≈) assume the structure as drawn. The source made the active and inactive calls. No cut-off for these calls is given here.

Assays:
HT-29 = assay: Cytotoxicity against human HT-29 cells after 48 hrs by MTT assay; assay type: functional, cell-based; conditions: HT-29, 48 h
MCF7 [1] = assay: Cytotoxicity against human MCF7 cells after 48 hrs by MTT assay; assay type: functional, cell-based; conditions: MCF7, 48 h
How it was run: (§1)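 MTT assay. Medium with 10% FBS and 2 mM L-glutamine was DMEM for A431 and Colo-205, RPMI for A549, and MEM for MCF-7. Cultures were preincubated 24 h at 37 °C, 5% CO2. 1 × 10⁴ cells (trypan blue count) were exposed to 200, 100, 50, 25 and 10 concentration levels for 48 h at 37 °C. MTT was added for 4 h, formazan dissolved in DMSO, and A570 read. IC50 was curve-fitted from viability versus untreated cells, three experiments.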

A-431 = assay: Cytotoxicity against human A431 cells after 48 hrs by MTT assay; assay type: functional, cell-based; conditions: A-431, 48 h; how it was run: as §1
A549 = assay: Cytotoxicity against human A549 cells after 48 hrs by MTT assay; assay type: functional, cell-based; conditions: A549, 48 h; how it was run: as §1
MCF7 [2] = assay: Ratio IC50 for monastrol to compound for human MCF7 cells; assay type: functional
COLO 205 = assay: Cytotoxicity against human COLO205 cells after 48 hrs by MTT assay; assay type: functional, cell-based; conditions: COLO 205, 48 h; how it was run: as §1
Klebsiella pneumoniae [3] = assay: Antibacterial activity against Klebsiella pneumoniae assessed as zone of inhibition at 100 ug/ml by agar plate method; assay type: functional; conditions: read-out: IZ
How it was run: (§2)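 Well diffusion on Mueller-Hinton agar. Inoculum from 3–5 colonies was grown in nutrient broth and adjusted to 0.5 McFarland (about 1 × 10⁸ CFU/mL), then swabbed over the plate. Compounds were dissolved in DMSO and added to duplicate 6 mm wells. Plates were incubated 18 h at 37 °C, and inhibition zone diameter was read to the nearest mm. Ciprofloxacin was the positive control and DMSO the negative control.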

Escherichia coli [4] = assay: Antibacterial activity against Escherichia coli assessed as zone of inhibition at 100 ug/ml by agar plate method; assay type: functional; conditions: read-out: IZ; how it was run: as §2
[5] = system: Staphylococcus epidermidis; assay: Antibacterial activity against Staphylococcus epidermidis assessed as zone of inhibition at 50 ug/ml by agar plate method; assay type: functional, organism-based; how it was run: as §2
[6] = system: Staphylococcus epidermidis; assay: Antibacterial activity against Staphylococcus epidermidis assessed as zone of inhibition at 100 ug/ml by agar plate method; assay type: functional; conditions: read-out: IZ; how it was run: as §2
Staphylococcus aureus = assay: Antibacterial activity against Staphylococcus aureus assessed as zone of inhibition at 100 ug/ml by agar plate method; assay type: functional; conditions: read-out: IZ; how it was run: as §2
Bacillus subtilis [7] = assay: Antibacterial activity against Bacillus subtilis assessed as zone of inhibition at 100 ug/ml by agar plate method; assay type: functional; conditions: read-out: IZ; how it was run: as §2
Bacillus subtilis [8] = assay: Antibacterial activity against Bacillus subtilis assessed as zone of inhibition at 50 ug/ml by agar plate method; assay type: functional, organism-based; how it was run: as §2
Escherichia coli [9] = assay: Antibacterial activity against Escherichia coli assessed as zone of inhibition at 50 ug/ml by agar plate method; assay type: functional, organism-based; how it was run: as §2
Klebsiella pneumoniae [10] = assay: Antibacterial activity against Klebsiella pneumoniae assessed as zone of inhibition at 50 ug/ml by agar plate method; assay type: functional, organism-based; how it was run: as §2
Pseudomonas aeruginosa = assay: Antibacterial activity against Pseudomonas aeruginosa assessed as zone of inhibition at 100 ug/ml by agar plate method; assay type: functional; conditions: read-out: IZ; how it was run: as §2
Nucleic Acid = assay: Binding affinity to calf thymus DNA assessed as change in melting temperature at compound to DNA ratio of 1:5 after 18 hrs at pH 7; assay type: nucleic-acid assay; conditions: Bos taurus
How it was run: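 Thermal melting of calf thymus DNA in 10 mM sodium phosphate with 1 mM Na2EDTA, pH 7.00. Compound was added from DMSO stock at a fixed 1:5 compound:DNA molar ratio. The mix was incubated 18 h at 37 °C, then A260 was monitored while heating at 1 °C/min over 40–90 °C. ΔTm is relative to DNA alone.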

ΔTm (Nucleic Acid) [°C]	SMILES	IC50 (HT-29) [µg/mL]	IC50 (MCF7 [1]) [µg/mL]	IC50 (A-431) [µg/mL]	IC50 (A549) [µg/mL]	Ratio IC50 (MCF7 [2])	IC50 (COLO 205) [µg/mL]	zone of inhibition at 100 µg/mL (Klebsiella pneumoniae [3]) [mm]	zone of inhibition at 100 µg/mL (Escherichia coli [4]) [mm]	Activity [5]	zone of inhibition at 100 µg/mL [6] [mm]	zone of inhibition at 100 µg/mL (Staphylococcus aureus) [mm]	zone of inhibition at 100 µg/mL (Bacillus subtilis [7]) [mm]	Activity (Bacillus subtilis [8])	Activity (Escherichia coli [9])	Activity (Klebsiella pneumoniae [10])	zone of inhibition at 100 µg/mL (Pseudomonas aeruginosa) [mm]
	CCOC(=O)C1=C(C)NC(=S)NC1c1ccc(OCCCOc2ccc(C3NC(=S)NC(C)=C3C(=O)OCC)cc2OC)c(OC)c1 (configuration not stated)	> 200	22 (≈ 32.1 µM)	66 (≈ 96.4 µM)	116 (≈ 169 µM)	2	49 (≈ 71.5 µM)										
	COC(=O)[C@@H]1CCCN1C(=O)C1=C(C)NC(=S)NC1c1cccc(OCCCCOc2cccc(C3NC(=S)NC(C)=C3C(=O)N3CCC[C@H]3C(=O)OC)c2)c1 (some centres not stated)	> 200	128 (≈ 159 µM)	148 (≈ 184 µM)	> 200		154 (≈ 191 µM)										
	CCOC(=O)C1=C(C)NC(=S)NC1c1cccc(OCCCCOc2cccc(C3NC(=S)NC(C)=C3C(=O)OCC)c2)c1 (configuration not stated)	> 200	186 (≈ 291 µM)	> 200	> 200		> 200										
	O=C(O)c1cn(C2CC2)c2cc(N3CCNCC3)c(F)cc2c1=O [CIPROFLOXACIN]							12	35	inactive	35	25	33	inactive	inactive	inactive	38
	COC(=O)[C@@H]1CCCN1C(=O)C1=C(C)NC(=S)NC1c1ccc(OCCCCCOc2ccc(C3NC(=S)NC(C)=C3C(=O)N3CCC[C@H]3C(=O)OC)cc2OC)c(OC)c1 (some centres not stated)	> 200	55 (≈ 62.6 µM)	125 (≈ 142 µM)	150 (≈ 171 µM)		142 (≈ 162 µM)										
2.5	COC(=O)[C@@H]1CCCN1C(=O)C1=C(C)NC(=S)NC1c1cccc(OC/C=C/COc2cccc(C3NC(=S)NC(C)=C3C(=O)N3CCC[C@H]3C(=O)OC)c2)c1 (some centres not stated)	> 200	54 (≈ 67.2 µM)	96 (≈ 120 µM)	148 (≈ 184 µM)		127 (≈ 158 µM)										
3.1	COC(=O)[C@@H]1CCCN1C(=O)C1=C(C)NC(=S)NC1c1cccc(OC/C=C\COc2cccc(C3NC(=S)NC(C)=C3C(=O)N3CCC[C@H]3C(=O)OC)c2)c1 (some centres not stated)	> 200	156 (≈ 194 µM)	183 (≈ 228 µM)	> 200		180 (≈ 224 µM)	3	12	inactive	17	15	12	inactive	inactive	inactive	12
	CCOC(=O)C1=C(C)NC(=S)NC1c1ccc(OC/C=C\COc2ccc(C3NC(=S)NC(C)=C3C(=O)OCC)cc2OC)c(OC)c1 (configuration not stated)	> 200	84 (≈ 121 µM)	170 (≈ 244 µM)	> 200		120 (≈ 172 µM)		12	inactive	18	12	13	inactive	inactive	inactive	15
	COC(=O)[C@@H]1CCCN1C(=O)C1=C(C)NC(=S)NC1c1cccc(OCCCOc2cccc(C3NC(=S)NC(C)=C3C(=O)N3CCC[C@H]3C(=O)OC)c2)c1 (some centres not stated)	> 200	175 (≈ 221 µM)	190 (≈ 240 µM)	175 (≈ 221 µM)		> 200										
	CCOC(=O)C1=C(C)NC(=S)NC1c1ccc(OCCCCOc2ccc(C3NC(=S)NC(C)=C3C(=O)OCC)cc2OC)c(OC)c1 (configuration not stated)	> 200	178 (≈ 255 µM)	185 (≈ 265 µM)	> 200		> 200	5	10	inactive	12	9	15	inactive	inactive	inactive	13
